Bioassay records from PubChem.
PLC-beta3 inh: human PLC-beta3 inhibitors, primary screen, biochemical, fluorescence. 1-phosphatidylinositol 4,5-bisphosphate phosphodiesterase beta-3 (Homo sapiens), Q01970. Purified PLC-beta3, fluorogenic substrate. inhibition, % at 12.2 µM. 370,000 compounds, 0.18% hits. AID 720704, 2013; in the data active = inhibition above about 11%
TbMetRS inhib: T. brucei MetRS inhibitors, primary screen, biochemical, luminescence. inhibition, % at 11.9 µM. methionyl-tRNA synthetase (Trypanosoma brucei brucei). 360,000 compounds, 0.4% hits. purified T. brucei MetRS, ATP depletion, Kinase-Glo luminescence;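 active = inhibition above a per-plate cutoff of the control wells' mean inhibition plus 3 SD, cut at about 5.5% in these data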
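Test system – parasite MetRS enzyme · Reagent – substrates ATP, L-methionine and bulk Escherichia coli tRNA · Doses – 11.9 µM compound single dose, 0.9% DMSO · Times – 15 min enzyme-compound preincubation, 2 h reaction, 10 min detection, 25 °C · Signal – Kinase-Glo luminescence, ATP depletion format · Controls – DMSO-only wells as low control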
PLC-gamma1 inh: PLC-gamma1 enzyme inhibitors, primary screen, biochemical, fluorescence, purified enzyme; AID 720700, 2013; inhibition, % at 12.2 µM; 370,000 compounds, 0.84% hits; 1-phosphatidylinositol 4,5-bisphosphate phosphodiesterase gamma-1 (Homo sapiens), P19174; fluorogenic substrate; in the data active = inhibition above about 9.5%
Target sequence (P19174 whole entry, looked up): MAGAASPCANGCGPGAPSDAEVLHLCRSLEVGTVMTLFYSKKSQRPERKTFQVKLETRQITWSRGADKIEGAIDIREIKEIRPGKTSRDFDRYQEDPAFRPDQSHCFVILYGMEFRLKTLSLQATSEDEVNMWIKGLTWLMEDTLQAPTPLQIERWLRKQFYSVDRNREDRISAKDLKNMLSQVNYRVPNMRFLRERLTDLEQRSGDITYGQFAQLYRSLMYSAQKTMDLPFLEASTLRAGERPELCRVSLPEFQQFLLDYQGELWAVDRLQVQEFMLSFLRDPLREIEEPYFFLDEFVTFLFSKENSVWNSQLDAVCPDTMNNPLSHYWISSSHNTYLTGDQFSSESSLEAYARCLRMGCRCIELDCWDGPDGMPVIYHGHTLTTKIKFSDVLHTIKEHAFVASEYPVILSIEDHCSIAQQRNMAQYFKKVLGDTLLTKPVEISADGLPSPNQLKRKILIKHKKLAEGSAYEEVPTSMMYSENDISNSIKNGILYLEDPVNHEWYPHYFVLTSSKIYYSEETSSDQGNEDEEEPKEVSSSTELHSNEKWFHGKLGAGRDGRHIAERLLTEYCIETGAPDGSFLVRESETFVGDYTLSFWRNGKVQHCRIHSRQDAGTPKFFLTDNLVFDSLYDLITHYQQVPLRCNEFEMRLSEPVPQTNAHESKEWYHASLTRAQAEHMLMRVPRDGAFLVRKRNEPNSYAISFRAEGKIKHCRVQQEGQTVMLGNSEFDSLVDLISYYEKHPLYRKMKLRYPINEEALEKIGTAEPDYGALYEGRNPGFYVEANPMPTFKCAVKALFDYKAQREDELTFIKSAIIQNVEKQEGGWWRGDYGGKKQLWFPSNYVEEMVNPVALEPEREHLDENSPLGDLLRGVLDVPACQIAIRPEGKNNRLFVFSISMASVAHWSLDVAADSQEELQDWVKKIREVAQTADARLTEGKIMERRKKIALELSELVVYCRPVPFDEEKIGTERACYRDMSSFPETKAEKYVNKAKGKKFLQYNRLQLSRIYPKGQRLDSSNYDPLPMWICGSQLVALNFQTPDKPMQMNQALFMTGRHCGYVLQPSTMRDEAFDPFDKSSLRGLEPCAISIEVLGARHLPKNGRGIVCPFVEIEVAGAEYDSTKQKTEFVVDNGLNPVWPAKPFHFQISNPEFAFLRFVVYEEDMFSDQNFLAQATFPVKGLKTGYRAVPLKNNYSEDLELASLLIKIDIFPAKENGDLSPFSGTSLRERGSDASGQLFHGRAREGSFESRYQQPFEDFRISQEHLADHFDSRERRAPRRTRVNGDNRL
ADAM10 inh: human ADAM10 inhibitors, primary screen, biochemical, QFRET, HTS | Disintegrin and metalloproteinase domain-containing protein 10 (Homo sapiens), O14672 | recombinant ADAM10, EDANS/DABCYL FRET peptide cleavage, 3 h | inhibition, % at 7 µM | 370,000 compounds, 0.62% hits | AID 720582, 2013;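 active = inhibition above a per-campaign cutoff equal to the mean of compounds falling between control-based bounds plus 3 SD, cut at about 20% in these data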
ADAM17 inh: ADAM17 inhibitors, primary screen, biochemical, QFRET; recombinant ADAM17, EDANS/DABCYL FRET peptide cleavage; inhibition, % at 6.95 µM; 370,000 compounds, 0.83% hits;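 active = inhibition above the mean of compounds lying between control limits plus 3 SD, set per campaign, cut at about 8.5% in these data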
ADAM10 ctr: ADAM10 inhibitors, counter-screen for ADAM17 exosite inhibitor project, biochemical, FRET, human ADAM10. shares compounds with ADAM17 inh. inhibition, % at 6.95 µM. 2,900 compounds, 47% hits. recombinant ADAM10, EDANS/DABCYL FRET peptide cleavage, 3 h;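 active = mean inhibition over the triplicate runs exceeds the activity threshold set in the earlier primary screen, cut at about 20% in these data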
ADAM17 confirm: ADAM17 inhibitors, hit retest, confirmation, biochemical, QFRET peptide cleavage | 2,900 compounds, 65% hits | AID 743257, 2014 | recombinant ADAM17, EDANS/DABCYL QFRET peptide cleavage | inhibition, % at 6.95 µM | shares compounds with ADAM17 inh;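 active = mean inhibition across replicates above the hit cutoff set in the primary screen, cut at about 8.5% in these data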
A number is an active result; - = inactive; . = no result given. Rows were chosen to be rich in hits. Some 2.3% of all compounds tested hit in one or more screens of this group.

SMILES	PLC-beta3 inh	TbMetRS inhib	PLC-gamma1 inh	ADAM10 inh	ADAM17 inh	ADAM10 ctr	ADAM17 confirm
Cc1ccccc1C(=O)Oc1cccc(Nc2ncnc3ccccc23)c1	-	-	-	-	-	.	.
CCC(C)NC(=O)CCn1c(-c2ccc(F)cc2)cc(C(C)=O)c1C (configuration not stated)	-	-	-	-	-	.	.
C=CC[C@H](CC(=O)N[C@H](CO)Cc1ccccc1)C(=O)N[C@H](COC(=O)[C@@H](CC=C)CC(=O)OC(C)(C)C)Cc1c[nH]c2ccccc12	-	-	-	-	13.7	27.1	15.2
N#Cc1cccc(NC(=O)c2cc(C3CCCCN3S(=O)(=O)c3ccccc3)on2)c1 (configuration not stated)	-	-	-	-	12.0	-	12.3
CCc1ccc(NS(=O)(=O)c2ccc3[nH]cc(C(=O)N4CCc5ccccc54)c(=O)c3c2)cc1	-	-	-	-	10	-	11
COC(=O)CN1C(c2ccc(Cl)cc2)=Nc2ccc(Cl)cc2C1c1ccccc1 (configuration not stated)	-	-	-	-	9.0	23.1	12.9
Cc1ccc(OCCSc2nc3ccccc3n2CC(=O)O)cc1C	-	-	-	-	-	.	.
CC(C)(C)OC(=O)N1CCC[C@H]1C(=O)N1CCC[C@H]1C(=O)NCc1ccc(F)cc1F	-	-	-	-	-	.	.
COc1cccc(C(=O)OCn2nnc3ccccc3c2=O)c1OC	-	-	-	-	8.9	-	-
CCc1ccc(OCC(=O)Nc2ccc3oc(=O)ccc3c2)cc1	-	-	-	-	-	.	.
Cc1ccc(NC(CNS(=O)(=O)c2ccc(Cl)cc2)c2ccccc2)cc1 (configuration not stated)	-	-	-	-	13.1	30.7	15.3
C=CC[C@@H](CC(=O)N(CCO)Cc1ccccc1)C(=O)N[C@H](COC(=O)[C@H](CC=C)CC(=O)OC(C)(C)C)Cc1c[nH]c2ccccc12	-	-	-	-	9.9	47.8	23.2
C[C@@H](NC(=O)c1nc[nH]c1C(=O)N1CCc2ccccc2C1)c1ccccc1	-	-	-	-	9.0	-	-
C/C(=C\c1ccc(C(=O)O)cc1)c1ccc2c(c1)C(C)(C)CCC2(C)C	-	-	-	-	9.0	-	-
N#Cc1ccccc1S(=O)(=O)N1CCN(CC(O)COc2ccccc2F)CC1 (configuration not stated)	-	-	-	-	-	.	.
COc1ccc(NS(=O)(=O)c2ccc3nc(COc4ccc(Cl)c(C)c4)[nH]c3c2)cc1	-	-	-	-	12.8	26.7	18.6
COc1ccccc1-c1noc2ncnc(Nc3ccc4c(c3)OCO4)c12	-	-	-	-	-	.	.
CC(C)CN(C(=O)COC(=O)CCC(=O)c1ccc(F)cc1)c1c(N)n(Cc2ccccc2)c(=O)[nH]c1=O	-	-	-	-	13.4	-	-
CN(C)S(=O)(=O)c1cccc(NC(=O)c2cc(-c3cccs3)nn2-c2cccc(Cl)c2)c1	-	-	-	-	12	-	12
COC[C@H](NS(=O)(=O)c1ccc(Br)cc1F)[C@@H](O)c1ccccc1	-	-	-	-	9.8	-	10.1
COc1ccc(Cl)cc1NC(=O)C/C(C)=N/NC(=O)CCc1ccccc1	-	-	-	-	-	.	.
Cc1c(Cl)c([N+](=O)[O-])nn1CC(=O)NC12CC3CC(CC(C3)C1)C2	-	-	-	-	11.3	-	-
CCC1CCC(NC(=O)Nc2cccc(OC)c2)CC1 (configuration not stated)	-	-	-	-	-	.	.
CC(C)[C@@H](CO)NS(=O)(=O)c1ccc(Br)cc1F	-	-	-	-	-	.	.
COc1cccc(C2c3c(-c4cc(Cl)c(C)cc4O)n[nH]c3C(=O)N2Cc2cccnc2)c1 (configuration not stated)	-	-	-	-	-	.	.
SMILES	PLC-beta3 inh	TbMetRS inhib	PLC-gamma1 inh	ADAM10 inh	ADAM17 inh	ADAM10 ctr	ADAM17 confirm
COc1ccc(S(=O)(=O)N(C)C[C@H]2OCCCC[C@@H](C)Oc3ccc(NC(=O)CCC(F)(F)F)cc3C(=O)N([C@H](C)CO)C[C@@H]2C)cc1	-	-	-	-	-	.	.
Nn1c(SCC(=O)NC2CCCCC2)nnc1-c1n[nH]c2c1CCC2	-	.	-	-	-	.	.
COc1ccc(C2c3c(-c4ccccc4O)n[nH]c3C(=O)N2CCc2ccc(OC)c(OC)c2)cc1 (configuration not stated)	-	-	-	23.9	11.8	22.8	14.5
CC(C)(C)C(=O)OCc1nc(-c2ccc(F)cc2)cs1	-	-	-	-	-	.	.
Cc1ccc(S(=O)(=O)N2CCC(C(=O)OC(C)C(=O)NCc3ccccc3)CC2)cc1C (configuration not stated)	-	-	-	-	9.7	-	-
CCN(CC)C(=O)CC[C@@H]1CC[C@]2(CCCN(Cc3cccc4ccccc34)C2)O1	-	.	-	-	-	.	.
CC(C)C(c1nnnn1Cc1ccccc1)N1CCN(Cc2ccco2)CC1 (configuration not stated)	-	-	-	-	-	.	.
C=CC[C@H]1CC(C)=C[C@H](CC=C)N1C(=O)c1cc(COc2ccccc2SC)on1	-	-	-	-	9.4	29.0	14.5
C[C@H](NC(=O)c1nc[nH]c1C(=O)NCc1ccc(CNC(=O)OC(C)(C)C)cc1)C(=O)OCc1ccccc1	-	-	-	-	10	37	21
Oc1ccccc1-c1cc(-c2ccccc2Cl)[nH]n1	-	-	-	-	9.5	23.9	11.8
O=C(COC(=O)c1cccc(NS(=O)(=O)/C=C/c2ccccc2)c1)Nc1ccccc1OC(F)F	-	-	-	-	9.9	-	14.6
CN(C)c1ccc(C(CNC(=O)c2ccc(-c3ccccc3)cc2)N2CCOCC2)cc1 (configuration not stated)	-	-	-	-	-	.	.
